Measurements published in PMC4443790 (Neuron, 2015).
Entries after “also recorded” stand apart in the source; their conditions may differ. Blank lines part the entries; values can stand above or below the compound they belong to.

Columns and labels:
[1] = tested on: NMDAR currents in hippocampal CA1 pyramidal cells; assay: Whole-cell recordings of NMDA-evoked currents/responses in CA1 pyramidal cells; design: species or system rat; conditions: for effect on NMDA-evoked currents when added alone / effect on NMDAR currents in the presence of 3 μM DHPG: 5PAM523 20 μM, VU0409551 10 μM
[2] = tested on: rats; assay: Behavioral convulsions, modified Racine scale; format: in vivo; conditions: rat
[3] = tested on: hippocampal Schaffer collateral-CA1 (SC-CA1) synapse; assay: DHPG-induced LTD, fEPSP recordings at hippocampal SC-CA1 synapse; design: species or system rat; conditions: for fEPSP slope, % of baseline: measured 55 min after washout
[4] = molecular target: mGlu5 in rat cortical astrocytes (Rattus norvegicus, UniProt P31424); assay: Glutamate-induced calcium mobilization in cultured rat cortical astrocytes; format: cell-based
[5] = tested on: rats; assay: Amphetamine-induced hyperlocomotion; format: in vivo, rat
[6] = tested on: hippocampal SC-CA1 synapse; assay: Theta burst stimulation-induced LTP at the SC-CA1 synapse; design: species or system rat; conditions: 1 μM VU0092273 for 20 min then threshold TBS, 35 min after stimulation
Method in brief: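 Threshold LTP was induced with one theta-burst train: nine bursts of four pulses at 100 Hz, 230 ms interburst interval. fEPSP slope was quantified 35 min after TBS.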

[7] = tested on: rats; assay: Novel object recognition; format: in vivo; conditions: rat, 1-10 mg/kg, 30 min prior to exposure; significant at 3 and 10 mg/kg
[8] = molecular target: T1, α2A adrenergic receptors (Homo sapiens, UniProt P08913); assay: Radioligand competition binding assay; conditions: read-out: IC50 at α2A adrenergic receptors
T1 sequence (P08913 1-465): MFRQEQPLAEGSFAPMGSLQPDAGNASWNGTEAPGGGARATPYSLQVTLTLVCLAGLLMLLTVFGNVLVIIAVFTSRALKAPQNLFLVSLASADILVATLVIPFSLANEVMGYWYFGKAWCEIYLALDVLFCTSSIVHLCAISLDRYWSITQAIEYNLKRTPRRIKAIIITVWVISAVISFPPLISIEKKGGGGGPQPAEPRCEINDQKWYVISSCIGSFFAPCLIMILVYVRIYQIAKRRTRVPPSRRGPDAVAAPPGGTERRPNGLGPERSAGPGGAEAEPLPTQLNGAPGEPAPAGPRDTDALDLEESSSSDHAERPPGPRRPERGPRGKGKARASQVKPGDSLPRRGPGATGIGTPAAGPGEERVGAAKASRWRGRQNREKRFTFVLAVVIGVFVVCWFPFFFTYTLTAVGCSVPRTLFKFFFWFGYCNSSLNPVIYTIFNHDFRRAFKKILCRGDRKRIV

[9] = Rat pharmacokinetics, single oral administration; format: in vivo; conditions: p.o., 3 mg/kg
[10] = molecular target: T2, rat mGlu5 (Rattus norvegicus, UniProt P31424); assay: Intracellular Ca2+ mobilization in HEK293A cells stably expressing rat mGlu5; format: cell-based; conditions: calcium mobilization
Method in brief: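 Stably transfected HEK293A cells expressing rat mGlu5. Test compound added first (30 μM in representative traces), then EC20 and EC80 concentrations of glutamate added in sequence; intracellular calcium mobilization traces recorded.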

[11] = Biotransformation in rat hepatocytes; format: in vitro ADME; conditions: multiple oxidative pathways
[12] = tested on: male Lister-hooded rats; assay: Delayed non-matching to position; format: in vivo; conditions: Lister-hooded rat, 10-60 mg/kg
Method in brief: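 Male Lister-hooded rats (350-450 g), trained to stable accurate performance, received vehicle or test compound (10-60 mg/kg) 60 min before testing. Delays were 1, 10, 20 and 30 sec, with 15 trials each (60 total) and a 45 min maximum per session. Read-outs were proportion of correct responses per delay and trials initiated.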

[13] = tested on: rats; assay: Contextual fear conditioning; format: in vivo; conditions: rat, 0.3 - 10 mg/kg, 30 min pretreatment prior to conditioning
Method in brief: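 Male Sprague Dawley rats (275-300 g) were dosed orally in 20% β-cyclodextrin (3 ml/kg) 30 min before conditioning. In a chamber scented with 10% vanilla extract, they had 2 min habituation, then one 1 s, 0.5 mA shock-context pairing, and returned home after 45 sec. 24 hr later, freezing was scored blind over 2 min 45 sec in the same context without shock or drug.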

[14] = Satellite PK for Fluoro-Jade studies, repeat oral dosing; format: in vivo; conditions: rat, 120 mg/kg p.o. once-daily for 4 days, 75% PEG 400 in water
Method in brief: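 Non-fasted male Sprague Dawley rats received 120 mg/kg orally once daily for 4 days in aqueous PEG 400 vehicle. Serial blood samples were taken at 3, 7 and 24 hr post-dose on day 1 and day 4. Plasma concentrations were quantified by LC-MS/MS.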

[15] = tested on: rats; assay: Fluoro-Jade C staining of rat brain; format: in vivo
[16] = In vitro fraction unbound in rat plasma; format: in vitro ADME
[17] = tested on: rats; assay: Sleep-wake electroencephalography; format: in vivo; conditions: rat, p.o., 10 mg/kg
[18] = tested on: rats; assay: MK-801-induced hyperlocomotion; format: in vivo; conditions: rat, p.o.
Method in brief: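 Male Sprague Dawley rats in an open-field photobeam chamber received vehicle or test compound (10-100 mg/kg, oral, 20% β-cyclodextrin, 3 ml/kg) at t = 30, then MK-801 (0.2 mg/kg s.c. in saline) at t = 60 min. Activity was recorded 60 min more as beam breaks per 5-min bin. AUC from 60 to 120 min gave total ambulations; percent reversal was normalised to vehicle + MK-801; n = 10-12.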

[19] = molecular target: T2, rat mGlu5; assay: mGlu5-mediated ERK1/2 phosphorylation; format: cell-based
Method in brief: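 HEK293A cells stably expressing rat mGlu5 were used. Phosphorylated ERK1/2 was measured with an ALPHAScreen-based ERK Surefire assay, both with glutamate added and without added glutamate.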

[20] = Rat pharmacokinetics, single intravenous administration; format: in vivo; conditions: i.v., 2.5 mg/kg
[21] = Brain distribution in vivo after oral administration; conditions: rat, 1.5 hr after single p.o. 3, 10, 30, 100 mg/kg
[22] = tested on: mGlu1,2,3,4,6,7,8; assay: mGlu subtype selectivity screening; format: cell-based, rat; conditions: 10 μM; shift of agonist concentration response curve
Method in brief: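 Selectivity across mGlu subtypes: mGlu1 was tested by calcium flux in HEK293 cells stably expressing rat mGlu1. mGlu2, 3, 4, 6, 7 and 8 were each tested by thallium flux through GIRK channels in HEK-293-GIRK cells expressing that subtype.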

[23] = tested on: rats; assay: Amphetamine-induced disruption of prepulse inhibition; format: in vivo; conditions: rat, 56.6 and 100 mg/kg, 30 min pretreatment
[24] = In vitro fraction unbound in rat brain; format: in vitro ADME
[25] = tested on: 66 other receptors and ion channels; assay: Radioligand competition binding panel; conditions: 10 μM
[26] = tested on: NMDAR-fEPSP at SC-CA1 synapse; assay: NMDAR-mediated fEPSPs at the SC-CA1 synapse; design: species or system rat
[27] = tested on: EPSCNMDA/EPSCAMPA at SC-CA1 synapses; conditions: 10 μM
[28] = operational model of allosterism, pERK1/2
[29] = rat, 3-100 mg/kg, 30 min pretreatment, amphetamine 1 mg/kg s.c.

T2 sequence (P31424 21-1203): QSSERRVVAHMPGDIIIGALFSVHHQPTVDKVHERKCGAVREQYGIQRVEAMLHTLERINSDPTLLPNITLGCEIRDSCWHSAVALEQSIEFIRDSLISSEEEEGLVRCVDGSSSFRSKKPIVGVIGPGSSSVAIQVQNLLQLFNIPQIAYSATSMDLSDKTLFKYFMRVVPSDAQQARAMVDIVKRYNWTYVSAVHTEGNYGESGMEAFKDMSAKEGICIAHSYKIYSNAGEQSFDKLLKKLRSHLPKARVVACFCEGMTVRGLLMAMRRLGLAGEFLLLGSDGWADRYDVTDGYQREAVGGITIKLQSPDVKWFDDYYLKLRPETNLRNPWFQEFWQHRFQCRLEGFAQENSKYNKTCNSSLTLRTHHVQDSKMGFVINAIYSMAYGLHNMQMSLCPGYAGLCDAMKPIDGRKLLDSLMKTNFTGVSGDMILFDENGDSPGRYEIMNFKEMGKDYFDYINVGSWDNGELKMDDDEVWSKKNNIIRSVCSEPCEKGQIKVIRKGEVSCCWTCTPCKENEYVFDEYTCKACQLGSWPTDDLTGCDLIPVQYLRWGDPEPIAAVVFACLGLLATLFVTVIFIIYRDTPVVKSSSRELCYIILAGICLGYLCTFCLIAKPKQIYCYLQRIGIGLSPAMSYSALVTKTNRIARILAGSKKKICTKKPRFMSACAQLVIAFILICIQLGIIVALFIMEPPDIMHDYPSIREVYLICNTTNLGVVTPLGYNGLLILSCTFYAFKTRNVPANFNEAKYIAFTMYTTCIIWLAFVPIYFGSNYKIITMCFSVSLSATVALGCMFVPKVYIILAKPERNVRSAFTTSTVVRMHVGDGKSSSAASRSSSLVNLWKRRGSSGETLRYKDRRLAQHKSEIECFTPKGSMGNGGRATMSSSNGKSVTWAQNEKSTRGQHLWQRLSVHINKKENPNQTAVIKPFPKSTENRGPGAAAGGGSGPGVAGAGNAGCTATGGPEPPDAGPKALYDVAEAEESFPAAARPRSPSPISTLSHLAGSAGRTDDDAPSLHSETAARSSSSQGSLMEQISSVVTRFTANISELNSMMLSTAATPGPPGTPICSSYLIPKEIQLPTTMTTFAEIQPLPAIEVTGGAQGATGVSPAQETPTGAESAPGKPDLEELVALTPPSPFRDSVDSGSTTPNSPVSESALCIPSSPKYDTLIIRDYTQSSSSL
Sequence of mGlu5 in rat cortical astrocytes (P31424 21-1203): as above

Compound: C[C@@H]1CC[C@H](c2noc(-c3ccc(F)cn3)n2)CN1C(=O)c1ccc(F)cc1 [5PAM523, reference compound]
effect on NMDA-evoked currents when added alone ([1]; voltage clamp): had no effect
effect on NMDAR currents in the presence of 3 μM DHPG ([1]; voltage clamp): potentiated
behavioral convulsions (Racine scale) ([2]; 5PAM523 56.6 mg/kg): induced behavioral convulsions

Compound: N[C@H](C(=O)O)c1cc(O)cc(O)c1 [DHPG, reference compound]
effect of DHPG on inward currents evoked by NMDA ([1]; voltage clamp, DHPG at different concentrations): concentration-dependent increase in inward currents
fEPSP slope, % of baseline ([3]; 25 μM DHPG for 10 min): 78.9% ± 5.7%
fEPSP slope, % of baseline ([3]; 75 μM DHPG for 10 min): 54.9% ± 5.3%

effect on VU0409551 potentiation of glutamate-induced calcium mobilization ([4]; MPEP 10 μM): blocked
Compound: Cc1cccc(C#Cc2ccccc2)n1 [MPEP, 2-methyl-6-(phenylethynyl)-pyridine, reference compound]

Compound: Cc1nc(C#Cc2cccnc2)cs1 [MTEP, reference compound]
effect on reversal of AHL by VU0409551 ([5]; data not shown): blocked

Compound: O=C(c1ccc(C#Cc2ccccc2)cc1)N1CCC(O)CC1 [VU0092273]
effect on fEPSP slope in response to threshold TBS [6]: significant potentiation

Compound: O=C(c1ccc(F)cc1)N1CCc2nc(COc3ccccc3)oc2C1 [VU0409551]
recognition memory in the novel object recognition task [7]: dose-dependent increase
IC50 [8]: 8.9 µM
area-under-the-curve from 0-last (AUC0-last) [9]: 2.9 µM·h
oral bioavailability (%F) [9]: 63%
intrinsic agonist activity [10]: did not possess intrinsic agonist activity
turnover in rat hepatocytes [11]: moderate turnover
total number of trials initiated ([12]; 60 min pretreatment): no change
proportion of correct responses at a 10 and 20 sec delay ([12]; 60 min pretreatment (60 mg/kg)): increased
acquisition of fear memory assessed 24 hr later [13]: significantly enhanced
AUC0-last day 1 [14]: 96 µM·h
AUC0-last day 4 [14]: 95 µM·h
FJC staining ([15]; 360 mg/kg, once daily for 1 month, unpublished findings): can induce FJC staining
FJC staining ([15]; rat, 120 mg/kg p.o. daily for four consecutive days, 24 hr after last dose): did not induce
fraction unbound in rat plasma (fup) [16]: 0.07
duration of decreased time asleep post-administration [17]: 2 h
minimal effective dose (MED), reversal of MK-801-induced hyperlocomotion ([18]; 10-100 mg/kg, 30 min pretreatment, MK-801 0.2 mg/kg s.c.): 10 mg/kg
maximum reversal of MK-801-induced hyperlocomotion ([18]; highest dose 100 mg/kg): 49.7%
pERK1/2 agonist activity ([19]; absence of added glutamate): increased pERK1/2 in the absence of added glutamate; also recorded: robust agonist activity
glutamate-induced phosphorylation of ERK1/2 ([19]; mGlu5-expressing cells): potentiated
agonist efficacy τB [19, 28]: 1.04
cooperativity β with glutamate [19, 28]: 1.43
clearance from plasma (CLp) [20]: 33 mL/min/kg
half-life (t1/2) [20]: 3.9 h
volume of distribution at steady-state (Vss) [20]: 9.6 L/kg
brain to plasma Kp [21]: 2.3
unbound brain to plasma Kp (Kp,uu) [21]: 1.3
effect at the other mGlu receptor subtypes [22]: no effect; also recorded: did not shift the agonist concentration response curve
effect on 3 μM DHPG-induced depolarization or increase in NMDAR response ([1]; current clamp): did not potentiate
effect on NMDA-evoked responses when applied alone ([1]; current clamp): had no effect
effect on NMDA-evoked currents when added alone ([1]; voltage clamp): had no effect
effect on NMDAR currents in the presence of 3 μM DHPG ([1]; voltage clamp): had no effect
amphetamine-induced disruptions in PPI [23]: reversed
fEPSP slope, % of baseline ([3]; 10 μM VU0409551 plus 25 μM DHPG): 43.7% ± 4.6%
effect on fEPSP slope when applied alone ([3]; VU0409551 alone, transient, returned to baseline within 10 min of washout): slight depression in the fEPSP slope
behavioral convulsions ([2]; repeated once-daily 450 mg/kg over 14 days, data not shown): did not induce behavioral convulsions
brain to plasma partition coefficient (Kp) at unrestricted equilibrium ([fup]/[fubr]) ([24]; from in vitro fup and fubr): 1.8
fraction unbound in rat brain (fubr) ([24]; in vitro): 0.04
maximum reversal of amphetamine-induced hyperlocomotion ([5]; rat, 3-100 mg/kg): 78.1%
ED50, reversal of amphetamine-induced hyperlocomotion [5, 29]: 5.9 mg/kg
MED, reversal of amphetamine-induced hyperlocomotion [5, 29]: 3 mg/kg
EC50 ([5]; read-out: in vivo EC50 for reversal of AHL, terminal (1.5 hr) unbound brain concentration, individual animal concentration-efficacy data from all dose groups): 0.097 µM
Emax for reversal of AHL ([5]; unbound brain concentration-efficacy analysis): 82%
activity at 66 other receptors and ion channels [25]: no activity
effect on NMDAR-fEPSP slope [26]: had no effect
intrinsic agonist activity ([4]; cultured rat cortical astrocytes): no intrinsic agonist activity
maximum glutamate response ([4]; rat cortical astrocytes): 79.5%
effect on EPSCNMDA/EPSCAMPA ratio when applied alone [27]: had no effects

Compound: C[C@@H](NC(=O)c1ccc(C#Cc2cccc(F)c2)cn1)C(C)(C)O [VU0424465, reference compound]
FJC-positive neurons in the auditory cortex and adjacent cortical regions ([15]; rat, single dose 3 mg/kg i.p., 24 hr after dose): induced cell death
behavioral convulsions (Racine scale) ([2]; VU0424465 3 mg/kg): induced behavioral convulsions
